Measurements reported in ChEMBL document CHEMBL1914409, “Cytotoxicity and gene expression profiles of novel synthesized steroid derivatives as chemotherapeutic anti-breast cancer agents” (Bioorg Med Chem, 2011).
The source made the active and inactive calls. No cut-off for these calls is given here.

How the values were obtained:
MCF7 [1] = assay: Reduction in CYP19 mRNA expression in human MCF7 cells by RT-PCR relative to control; assay type: functional, cell-based
Procedure, shortened: (§1)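 RNA taken from MCF-7 cells after 48 h treatment in the cytotoxicity study, then oligo(dT)-primed reverse transcription (25 °C 10 min, 42 °C 1 h). Semi-quantitative PCR run with VEGF 40 cycles (59 °C annealing), CYP19 50 cycles (60 °C), hAP-2γ 20 cycles (65 °C) and β-actin 40 cycles (60 °C). Gel band intensity expressed as a ratio to β-actin; P<0.05.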

MCF7 [2] = assay: Reduction in AP-2 gamma mRNA expression in human MCF7 cells by RT-PCR relative to control; assay type: functional, cell-based; procedure, shortened: as §1
MCF7 [3] = assay: Cytotoxicity against human MCF7 cells assessed as growth inhibition after 72 hrs by SRB assay; assay type: functional, cell-based; conditions: MCF7, 72 h
Procedure, shortened: (§2)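 MCF-7 (ATCC) kept in RPMI-1640 with penicillin/streptomycin and FBS, used at 90% confluence and seeded at 5×10^4–10^5 cells/well. Exposed to 5, 12.5, 25 or 50 µg/mL of compound in DMSO for 24, 48 or 72 h, with vehicle-treated controls and 6 wells per concentration. Cells fixed in cold TCA and stained with 0.4% SRB; dye taken up in 10 mM Tris pH 10.5 and read at 564 nm. Result given as % growth inhibition versus control.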

MCF7 [4] = assay: Cytotoxicity against human MCF7 cells assessed as growth inhibition at 25 ug/ml after 24 hrs by SRB assay; assay type: functional; procedure, shortened: as §2
MCF7 [5] = assay: Cytotoxicity against human MCF7 cells assessed as growth inhibition at 12.5 ug/ml after 24 hrs by SRB assay; assay type: functional; procedure, shortened: as §2
MCF7 [6] = assay: Cytotoxicity against human MCF7 cells assessed as growth inhibition after 24 hrs by SRB assay; assay type: functional, cell-based; conditions: MCF7, 24 h; procedure, shortened: as §2
MCF7 [7] = assay: Cytotoxicity against human MCF7 cells assessed as growth inhibition at 25 ug/ml after 48 hrs by SRB assay; assay type: functional, cell-based; procedure, shortened: as §2
MCF7 [8] = assay: Cytotoxicity against human MCF7 cells assessed as growth inhibition at 12.5 ug/ml after 48 hrs by SRB assay; assay type: functional, cell-based; procedure, shortened: as §2
MCF7 [9] = assay: Cytotoxicity against human MCF7 cells assessed as growth inhibition at 5 ug/ml after 72 hrs by SRB assay relative to control; assay type: functional; procedure, shortened: as §2
MCF7 [10] = assay: Cytotoxicity against human MCF7 cells assessed as growth inhibition after 48 hrs by SRB assay; assay type: functional, cell-based; conditions: MCF7, 48 h; procedure, shortened: as §2
MCF7 [11] = assay: Reduction in VEGF mRNA expression in human MCF7 cells by RT-PCR relative to control; assay type: functional, cell-based; procedure, shortened: as §1
MCF7 [12] = assay: Cytotoxicity against human MCF7 cells assessed as growth inhibition at 50 ug/ml after 24 hrs by SRB assay; assay type: functional, cell-based; procedure, shortened: as §2
MCF7 [13] = assay: Cytotoxicity against human MCF7 cells assessed as growth inhibition at 50 ug/ml after 48 hrs by SRB assay; assay type: functional, cell-based; procedure, shortened: as §2
MCF7 [14] = assay: Cytotoxicity against human MCF7 cells assessed as growth inhibition at 5 ug/ml after 48 hrs by SRB assay; assay type: functional, cell-based; procedure, shortened: as §2
MCF7 [15] = assay: Cytotoxicity against human MCF7 cells assessed as growth inhibition at 12.5 ug/ml after 72 hrs by SRB assay; assay type: functional; conditions: MCF7, 72 h, read-out: GI; procedure, shortened: as §2

Row | Structure (SMILES) | Activity (MCF7 [1]) | Activity (MCF7 [2]) | IC50 (MCF7 [3]) | growth inhibition (GI) (MCF7 [4]) | growth inhibition (GI) (MCF7 [5]) | IC50 (MCF7 [6]) | growth inhibition (GI) (MCF7 [7]) | growth inhibition (GI) (MCF7 [8]) | growth inhibition (GI) (MCF7 [9]) | IC50 (MCF7 [10]) | Activity (MCF7 [11]) | growth inhibition (GI) (MCF7 [12]) | growth inhibition (GI) (MCF7 [13]) | growth inhibition (GI) (MCF7 [14]) | inhibition of growth at 25 µg/mL (MCF7 [4]; MCF7, 24 h, read-out: GI) | inhibition of growth at 12.5 µg/mL (MCF7 [5]; MCF7, 24 h, read-out: GI) | inhibition of growth at 5 µg/mL (MCF7 [9]; MCF7, 72 h, read-out: GI) | inhibition of growth at 12.5 µg/mL (MCF7 [15])
1 | C[C@]12CC[C@H](O)C[C@@H]1CC[C@@H]1[C@@H]2CC[C@@]2(C)[C@H]1CC[C@]21OC1C(=O)c1ccccc1 (stereo partly specified) | Active | Active | 17.3 µM | Active | Active | 17.1 µM | Active | Active | Active | 7.3 µM | Active | Active | Active |  |  |  |  | 
2 | COc1cccc2c1C(=O)c1c(O)c3c(c(O)c1C2=O)C[C@@](O)(C(=O)CO)C[C@@H]3O[C@H]1C[C@H](N)[C@H](O)[C@H](C)O1 | Active | Active |  |  |  |  |  |  |  |  | Active |  |  |  |  |  |  | 
3 | CC(=O)O[C@H]1CC[C@@]2(C)[C@@H](CC[C@@H]3[C@@H]2CC[C@]2(C)c4nc(CC#N)sc4C[C@@H]32)C1 | Active | Active | 2.9 µM |  |  | 2.9 µM | Active | Active |  | 2.5 µM | Active | Active | Active | Active | 85% | 91% | 93% | 91%
4 | CC(=O)O[C@H]1CC[C@@]2(C)[C@@H](CC[C@@H]3[C@@H]2CC[C@]2(C)/C(=N/C4CCNN=C4O)CC[C@@H]32)C1 (stereo partly specified) | Active | Active | 11.5 µM | Active |  | 18.5 µM | Active | Active | Active | 9.9 µM | Active | Active | Active |  |  |  |  | 
5 | C[C@]12CC[C@H]3[C@@H](CCC4=CC(=O)CC[C@@]43C)[C@@H]1CC[C@@H]2n1c(=S)n(-c2ccccc2)c(=O)c2cc(F)ccc21 | Active | Active | 16 µM | Active |  | 17.7 µM | Active |  | Active | 11.5 µM | Active | Active | Active |  |  |  |  | 
6 | C[C@]12CC[C@H]3[C@@H](CCC4=C[C@]5(CC[C@@]43C)OC5C(=O)c3ccccc3)[C@@H]1CC[C@@H]2O (stereo partly specified) | Active | Active | 12 µM | Active | Active | 15.1 µM | inactive |  | Active | 16 µM | Active | Active | Active |  |  |  |  | 
7 | C[C@]12CC[C@H]3[C@@H](CCC4=CC(=O)CC[C@@]43C)[C@@H]1CC[C@@H]2n1c(=S)n(-c2ccccc2)c(=O)c2ccccc21 | Active | Active | 17.5 µM | Active | Active | 13.1 µM | Active |  | Active | 12.5 µM | Active | Active | Active |  |  |  |  | 
8 | CC(=O)O[C@H]1CC[C@@]2(C)[C@@H](CC[C@@H]3[C@@H]2CC[C@]2(C)/C(=N/c4ccc(S(=O)(=O)N(CCO)c5ncccn5)cc4)CC[C@@H]32)C1 | Active | Active | 10 µM | Active | Active | 14.7 µM | Active | Active | Active | 7.5 µM | Active | Active | inactive |  |  |  |  | 
